Values after ≈ are worked out from the molar mass of the structure shown. Active and inactive are the calls of the source.
Experiments:
Candida albicans = assay: Antifungal activity against Candida albicans ATCC 10231 by broth microdilution method; assay type: functional
How it was run: (§1)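 Broth microdilution per NCCLS. Compounds dissolved in DMSO as 10 mg/mL stock, diluted in Mueller Hinton broth (bacteria) or Sabouraud dextrose broth (fungi). Amikacin served as the positive control for bacteria and nystatin for fungi.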

NCI-H460 [1] = assay: Cytotoxicity against multidrug resistant human NCI-H460 cells after 72 hrs by MTT assay; assay type: functional, cell-based; conditions: NCI-H460, 72 h
How it was run: (§2)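 Seeding in 96-well plates at 1000 (NCI-H460), 2000 (NCI-H460/R) or 4000 (HaCaT) cells/well, treated after 24 h for 72 h. MTT at 0.4 mg/mL final, 4 h at 37 °C. Formazan dissolved in DMSO, absorbance read at 540 nm. Inhibition % = (1 − A treated/A untreated)×100. IC30 and IC50 obtained by linear regression.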

Escherichia coli = assay: Antibacterial activity against Escherichia coli ATCC 25922 by broth microdilution method; assay type: functional; how it was run: as §1
NCI-H460 [2] = assay: Cytotoxicity against human NCI-H460 cells after 72 hrs by MTT assay; assay type: functional, cell-based; conditions: NCI-H460, 72 h; how it was run: as §2
Pseudomonas aeruginosa = assay: Antibacterial activity against Pseudomonas aeruginosa ATCC 9027 by broth microdilution method; assay type: functional; how it was run: as §1
Aspergillus brasiliensis = assay: Antifungal activity against Aspergillus brasiliensis ATCC 16404 by broth microdilution method; assay type: functional; how it was run: as §1
Micrococcus luteus [3] = assay: Antibacterial activity against Micrococcus luteus ATCC 4698 by broth microdilution method; assay type: functional; conditions: NCTC 2665; how it was run: as §1
HaCaT [4] = assay: Cytotoxicity against human HaCaT cells after 72 hrs by MTT assay; assay type: cell-based; conditions: for IC50: Homo sapiens, HaCaT; for IC30: human, hacat; how it was run: as §2
Clostridium sporogenes = assay: Antibacterial activity against Clostridium sporogenes ATCC 19404 by broth microdilution method; assay type: functional; how it was run: as §1
Salmonella enteritidis = assay: Antibacterial activity against Salmonella enterica subsp. enterica serovar Enteritidis ATCC 13076 by broth microdilution method; assay type: functional; how it was run: as §1
Micrococcus luteus [5] = assay: Antibacterial activity against Micrococcus luteus ATCC 10240 by broth microdilution method; assay type: functional; how it was run: as §1
Staphylococcus aureus = assay: Antibacterial activity against Staphylococcus aureus ATCC 6538 by broth microdilution method; assay type: functional; how it was run: as §1
Saccharomyces cerevisiae = assay: Antifungal activity against Saccharomyces cerevisiae ATCC 9763 by broth microdilution method; assay type: functional; how it was run: as §1
Bacillus spizizenii = assay: Antibacterial activity against Bacillus subtilis ATCC 6633 by broth microdilution method; assay type: functional; how it was run: as §1
Kocuria rhizophila = assay: Antibacterial activity against Kocuria rhizophila ATCC 9341 by broth microdilution method; assay type: functional; conditions: DC2201; how it was run: as §1
Proteus hauseri = assay: Antibacterial activity against Proteus hauseri ATCC 13315 by broth microdilution method; assay type: functional; how it was run: as §1
NCI-H460 [6] = assay: Selectivity ratio of IC30/IC50 for human NCI-H460 cells to IC30/IC50 for multidrug resistant human NCI-H460 cells; assay type: functional
How it was run: (§3)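 Fold threshold of 1.5 used to call selectivity to cancer cells, resistance, or selectivity to MDR cells.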

NCI-H460 [7] = assay: Induction of apoptosis in multidrug resistant human NCI-H460 cells assessed as early apoptotic cells at 25 uM after 72 hrs by annexin-V/propidium iodide staining-based flow cytometric analysis (reference value: 1.1%); assay type: functional
NCI-H460 [8] = assay: Induction of apoptosis in multidrug resistant human NCI-H460 cells assessed as live cells at 25 uM after 72 hrs by annexin-V/propidium iodide staining-based flow cytometric analysis (reference value: 96.4%); assay type: functional
NCI-H460 [9] = assay: Induction of apoptosis in human NCI-H460 cells assessed as dead cells at 25 uM after 72 hrs by annexin-V/propidium iodide staining-based flow cytometric analysis (reference value: 1.2%); assay type: functional
NCI-H460 [10] = assay: Induction of apoptosis in multidrug resistant human NCI-H460 cells assessed as late apoptotic/necrotic cells at 25 uM after 72 hrs by annexin-V/propidium iodide staining-based flow cytometric analysis (reference value: 1%); assay type: functional
[11] = Selectivity ratio of IC30/IC50 for human HaCaT cells to IC30/IC50 for human NCI-H460 cells; assay type: ADME, cell-based; conditions: HaCaT cells versus NCI-H460 cells; how it was run: as §3
NCI-H460 [12] = assay: Induction of apoptosis in human NCI-H460 cells assessed as early apoptotic cells at 25 uM after 72 hrs by annexin-V/propidium iodide staining-based flow cytometric analysis (reference value: 0.3%); assay type: functional
[13] = Induction of apoptosis in human HaCaT cells assessed as live cells at 25 uM after 72 hrs by annexin-V/propidium iodide staining-based flow cytometric analysis (reference value: 96.8%); assay type: cell-based; conditions: read-out: Activity
HaCaT [14] = assay: Induction of apoptosis in human HaCaT cells assessed as late apoptotic/necrotic cells at 25 uM after 72 hrs by annexin-V/propidium iodide staining-based flow cytometric analysis (reference value: 0.2%); assay type: cell-based
HaCaT [15] = assay: Induction of apoptosis in human HaCaT cells assessed as dead cells at 25 uM after 72 hrs by annexin-V/propidium iodide staining-based flow cytometric analysis (reference value: 2.8%); assay type: cell-based
NCI-H460 [16] = assay: Induction of apoptosis in human NCI-H460 cells assessed as live cells at 25 uM after 72 hrs by annexin-V/propidium iodide staining-based flow cytometric analysis (reference value: 98.3%); assay type: functional
NCI-H460 [17] = assay: Induction of superoxide anion generation in multidrug resistant human NCI-H460 cells at 25 uM after 72 hrs by DHE staining-based flow cytometric analysis relative to control; assay type: functional, cell-based
How it was run: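 Seeded as for cell death (50,000 or 100,000 cells/well), treated 72 h at 25 µM, with CDDP 5 µM as control. Adherent cells trypsinized and loaded with 1 µM DHE for 30 min at 37 °C in the dark, then washed twice in PBS. Flow cytometry at ex 488/em 585 nm (FL2-H). Mean fluorescence intensity corrected for autofluorescence and compared with untreated control.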

HaCaT [18] = assay: Induction of apoptosis in human HaCaT cells assessed as early apoptotic cells at 25 uM after 72 hrs by annexin-V/propidium iodide staining-based flow cytometric analysis (reference value: 0.2%); assay type: cell-based
NCI-H460 [19] = assay: Induction of apoptosis in human NCI-H460 cells assessed as late apoptotic/necrotic cells at 25 uM after 72 hrs by annexin-V/propidium iodide staining-based flow cytometric analysis (reference value: 0.2%); assay type: functional
NCI-H460 [20] = assay: Induction of apoptosis in multidrug resistant human NCI-H460 cells assessed as dead cells at 25 uM after 72 hrs by annexin-V/propidium iodide staining-based flow cytometric analysis (reference value: 1.5%); assay type: functional
[21] = Selectivity ratio of IC30/IC50 for human HaCaT cells to IC30/IC50 for multidrug resistant human NCI-H460 cells; assay type: ADME, cell-based; conditions: HaCaT cells versus multidrug resistant NCI-H460 cells; how it was run: as §3

Molecule	MIC (Candida albicans) [µM]	IC30 (NCI-H460 [1]) [µM]	IC50 (NCI-H460 [1]) [µM]	MIC (Escherichia coli) [µM]	IC30 (NCI-H460 [2]) [µM]	IC50 (NCI-H460 [2]) [µM]	MIC (Pseudomonas aeruginosa) [µM]	MIC (Aspergillus brasiliensis) [µM]	MIC (Micrococcus luteus [3]) [µM]	IC50 (HaCaT [4]) [µM]	IC30 (HaCaT [4]) [µM]	MIC (Clostridium sporogenes) [µM]	MIC (Salmonella enteritidis) [µM]	MIC (Micrococcus luteus [5]) [µM]	MIC (Staphylococcus aureus) [µM]	MIC (Saccharomyces cerevisiae) [µM]	MIC (Bacillus spizizenii) [µM]	MIC (Kocuria rhizophila) [µM]	MIC (Proteus hauseri) [µM]	also measured
CCCCNC1=CC(=O)C=C(C(C)(C)C)C1=O	77 (≈ 18.1 µg/mL)	4	13	9 (≈ 2.12 µg/mL)	4	14	620 (≈ 146 µg/mL)	620 (≈ 146 µg/mL)	154 (≈ 36.2 µg/mL)	11	7	1240 (≈ 291 µg/mL)	620 (≈ 146 µg/mL)	9 (≈ 2.12 µg/mL)	9 (≈ 2.12 µg/mL)	154 (≈ 36.2 µg/mL)	1240 (≈ 291 µg/mL)			
NCC[C@H](O)C(=O)N[C@@H]1C[C@H](N)[C@@H](O[C@H]2O[C@H](CN)[C@@H](O)[C@H](O)[C@H]2O)[C@H](O)[C@H]1O[C@H]1O[C@H](CO)[C@@H](O)[C@H](N)[C@H]1O [AMIKACIN]				9 (≈ 5.27 µg/mL)			85 (≈ 49.8 µg/mL)		3 (≈ 1.76 µg/mL)			26 (≈ 15.2 µg/mL)	14 (≈ 8.2 µg/mL)	14 (≈ 8.2 µg/mL)	19 (≈ 11.1 µg/mL)		72 (≈ 42.2 µg/mL)	3 (≈ 1.76 µg/mL)	12 (≈ 7.03 µg/mL)	
CNC1=CC(=O)C(C(C)(C)C)=CC1=O	1620 (≈ 313 µg/mL)	31	58	104 (≈ 20.1 µg/mL)	34	63	1620 (≈ 313 µg/mL)	51 (≈ 9.86 µg/mL)	831 (≈ 161 µg/mL)	28	17	813 (≈ 157 µg/mL)	813 (≈ 157 µg/mL)	103 (≈ 19.9 µg/mL)	25 (≈ 4.83 µg/mL)	1620 (≈ 313 µg/mL)	813 (≈ 157 µg/mL)	409 (≈ 79 µg/mL)	813 (≈ 157 µg/mL)	
CCCCNC1=CC(=O)C=C(C[C@]2(C)[C@@H](C)CC[C@]3(C)C(C)=CCC[C@@H]23)C1=O		3	6		9	16				16	11									selectivity ratio (NCI-H460 [6]): <=1.5
NYSTATIN	2700							1350								1350				
CC(C)(C)C1=CC(=O)C(NCCc2ccccc2)=CC1=O	2210 (≈ 626 µg/mL)	11	33		17	35	2210 (≈ 626 µg/mL)	1110 (≈ 313 µg/mL)	2210 (≈ 626 µg/mL)	> 100	> 100	2210 (≈ 626 µg/mL)	4420 (≈ 1250 µg/mL)	4420 (≈ 1250 µg/mL)		2210 (≈ 626 µg/mL)	4420 (≈ 1250 µg/mL)	2210 (≈ 626 µg/mL)	2210 (≈ 626 µg/mL)	Activity (NCI-H460 [7]): 1.3%; Activity (NCI-H460 [8]): 81%; Activity (NCI-H460 [9]): 13%; Activity (NCI-H460 [10]): 3.6%; selectivity ratio [11]: ≤ 1.5; Activity (NCI-H460 [12]): 0.8%; viability at 72 h, 25 µM [13]: 89.2%; Activity (HaCaT [14]): 1.7%; Activity (HaCaT [15]): 8.3%; Activity (NCI-H460 [16]): 80.8%; Activity (NCI-H460 [17]): inactive; Activity (HaCaT [18]): 0.8%; Activity (NCI-H460 [19]): 5.4%; Activity (NCI-H460 [20]): 14.1%; selectivity ratio [21]: ≤ 1.5
